STAT3 act-1: IL-6 driven STAT3 reporter potentiators, primary screen, U3A cells, luciferase, luminescence, MLSCN library; activation (% of control), % at 5.6 µM; IL-6 STAT3-luciferase reporter; 100% = signal with IL-6 EC80 alone; AID 871, 2007; 0.91% of 190,000 active;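 active = activation above the screen-wide mean of compound activation plus 3 SD, cut at about 130% in these data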;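 note: 0% = background luminescence of wells with medium and substrate only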
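Test system: STAT3-luciferase reporter U3A cells; Detection: reporter luminescence signal; Times: 1 h compound pre-exposure, 6 h IL-6 stimulation, 37 °C; Benchmarks: IL-6-only high control; Also added: IL-6 stimulus at 33 ng/mL final.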
HSV replic up: enhancers of HSV replication in host cells, fold increase, host cell viability; HSV replication augmentation in cells; maximum fold increase; 0.005% of 220,000 active; AID 1956, 2009; in the data active = maximum fold increase above about 1.5; tested in PC3 cells
STAT3 inh: IL-6 driven STAT3 reporter inhibitors, primary screen, U3A cells, luciferase, luminescence, MLSCN library | IL-6 STAT3-luciferase reporter; host cell line lacks STAT1 | inhibition, % at 5.5 µM | 0.89% of 190,000 active;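 active = inhibition above the mean inhibition across all screened compounds plus 3 SD, cut at about 44% in these data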;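 note: 0% = DMSO only wells and 100% = 100 µM nifuroxazide control wells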
STAT1 blocker: STAT1 signaling inhibitors, primary screen, cell-based, HTS, luciferase reporter; NIH 3T3 STAT1-luciferase reporter, IFN-gamma, luminescence; inhibition, % at 5.5 µM; 0.35% of 200,000 active;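 active = inhibition above a set limit, the mean inhibition across all tested compounds plus 3 SD, cut at about 34% in these data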;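 note: 0% = IFN-gamma with DMSO and 100% = IFN-gamma with 300 µM nifuroxazide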
KCC2 mod: KCC2 cotransporter modulators, thallium flux, primary screen, cell-based, HEK293 KCC2, FluoZin-2 fluorescence, MLSMR. Solute carrier family 12 member 5 (Homo sapiens), Q9H2X9. B-score of Tl+ flux slope (higher = more flux/activation; lower = inhibition) at 10 µM. KCC2 cells, thallium flux FluoZin-2 fluorescence. AID 1456, 2008. 2.2% of 190,000 active;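 active = thallium flux slope and its plate-corrected score both differing from the plate sample mean at a set confidence after two filtering rounds, in either direction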;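 note: slope of fluorescence scaled to starting intensity during 10 to 20 s after thallium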
Target sequence (Q9H2X9 whole entry, looked up): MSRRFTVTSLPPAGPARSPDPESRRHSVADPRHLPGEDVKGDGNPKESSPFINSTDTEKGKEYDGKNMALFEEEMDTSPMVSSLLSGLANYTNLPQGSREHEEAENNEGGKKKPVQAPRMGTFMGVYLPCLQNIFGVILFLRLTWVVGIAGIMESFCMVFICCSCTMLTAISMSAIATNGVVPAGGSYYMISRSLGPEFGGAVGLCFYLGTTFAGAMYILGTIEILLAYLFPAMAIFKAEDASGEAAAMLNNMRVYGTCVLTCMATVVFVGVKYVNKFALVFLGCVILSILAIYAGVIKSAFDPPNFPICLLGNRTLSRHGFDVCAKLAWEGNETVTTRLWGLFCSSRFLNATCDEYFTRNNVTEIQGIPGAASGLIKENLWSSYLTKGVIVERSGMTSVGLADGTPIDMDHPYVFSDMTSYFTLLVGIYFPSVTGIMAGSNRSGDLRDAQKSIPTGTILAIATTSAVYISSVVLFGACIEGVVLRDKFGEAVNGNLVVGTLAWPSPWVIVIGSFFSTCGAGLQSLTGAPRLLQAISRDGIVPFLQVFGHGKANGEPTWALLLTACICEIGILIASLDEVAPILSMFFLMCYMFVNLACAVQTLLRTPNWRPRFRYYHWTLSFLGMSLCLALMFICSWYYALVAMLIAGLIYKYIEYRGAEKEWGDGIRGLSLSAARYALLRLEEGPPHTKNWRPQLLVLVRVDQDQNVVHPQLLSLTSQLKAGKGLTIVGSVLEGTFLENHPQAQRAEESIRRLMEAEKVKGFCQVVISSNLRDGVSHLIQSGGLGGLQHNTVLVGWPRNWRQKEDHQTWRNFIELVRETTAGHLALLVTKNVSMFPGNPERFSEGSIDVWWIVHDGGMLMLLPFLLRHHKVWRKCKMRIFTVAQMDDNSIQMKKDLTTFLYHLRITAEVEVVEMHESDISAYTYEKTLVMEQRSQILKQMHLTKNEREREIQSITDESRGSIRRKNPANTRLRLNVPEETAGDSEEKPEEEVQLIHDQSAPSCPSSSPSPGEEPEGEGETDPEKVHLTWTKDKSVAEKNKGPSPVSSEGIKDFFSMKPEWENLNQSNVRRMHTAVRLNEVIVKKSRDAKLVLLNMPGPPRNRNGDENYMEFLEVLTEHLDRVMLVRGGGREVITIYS
STAT1 act-1: STAT1 signaling activators, primary screen, cell-based, HTS, luciferase reporter. NIH 3T3 STAT1-luciferase reporter, IFN-gamma, luminescence; 100% = IFN-gamma alone, no compound. activation (% of control), % at 5.5 µM. 2.6% of 200,000 active;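 active = activation above the screen-wide mean activation plus 3 SD, cut at about 130% in these data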;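 note: raw ratio to IFN-gamma control signal so 100% means no change and 0% no light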
STAT3 act-2: STAT3 reporter potentiators, retest of hits, confirmation, U3A cells, luciferase, luminescence | shares compounds with STAT3 act-1 | IL-6 potentiation; U3A cells lack STAT1; 100 means same as IL-6 alone | potentiation (% of control), % at 5.7 µM | 64% of 1,200 active | AID 1267, 2008;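 active = percent activation of the STAT3 luciferase reporter above a set limit taken from the earlier primary screen, cut at about 130% in these data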;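 note: 0% = background signal of medium plus substrate and 100% = median of IL-6 with DMSO wells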
NFkB act 2: NF-kB reporter activators in human cells, counter-screen for STAT3 activator project. shares compounds with STAT3 act-1. NF-kappaB reporter activation. activation (% of control), % at 5.7 µM. 11% of 1,200 active; in the data active = activation above about 120%;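 note: reporter induced by TNF-alpha stimulation; 100% = median of stimulated DMSO wells and 0% = no signal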
STAT1 act-2: STAT1 reporter activators, IFN-gamma induced, counter-screen for STAT3 activator project, cell-based, NIH 3T3, luciferase luminescence; NIH 3T3 STAT1-luciferase reporter; shares compounds with STAT3 act-1; 13% of 1,200 active; activation (% of control), % at 5.7 µM; AID 1318, 2008;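 active = activation above the solvent-only control well mean plus 3 SD, set per screening run, cut at about 120% in these data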;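 note: 100% = IFN-gamma with DMSO median signal so 100% means no change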
An asterisk follows results filed as active; i = inactive; . = no result shown. Compounds with a hit are over-represented: about 5.5% of the library has one in this group of screens.

SMILES	STAT3 act-1	HSV replic up	STAT3 inh	STAT1 blocker	KCC2 mod	STAT1 act-1	STAT3 act-2	NFkB act 2	STAT1 act-2
CC1Cc2ccccc2N1Cc1cc(=O)n2ccsc2n1 (stereo unspecified)	146*	i	-44	1	0.36	99	152*	101	99
CCOc1ccc(/C=N/NC(=O)c2ccccc2NC(=O)c2ccc(OC)cc2)cc1	86	i	15	28	0.06	75	.	.	.
Cc1ccc(C)c(N=Nc2nc3ccccc3n2C)c1	176*	i	-74	-28	-2.8	126	223*	154*	237*
CCSc1nc2sc3c(c2c(=O)[nH]1)CCc1ccccc1-3	144*	i	-46	-1	0.99	101	152*	109	94
Cc1c(Cl)ccc2c1NC(=O)[C@]21[C@@H]2C(=O)N(Cc3ccccc3)C(=O)[C@@H]2[C@@H]2CCCN21	141*	i	-43	-2	.	102	127	101	89
COC(=O)c1cccc(NC(=O)CCCOc2cccc(C)c2)c1	136*	i	-35	-5	-0.042	104	113	105	102
O=C(Nc1ccccc1Br)C1CC(=O)N(c2ccc3c4c(cccc24)CC3)C1 (stereo unspecified)	101	i	-2	-8	-0.92	107	.	.	.
Brc1cc(Br)c2nc(-c3cccs3)ccc2c1	145*	i	-48	-7	1.4	107	133	115	125*
CN(C)CCCNC(=O)c1ccc(Cl)c(S(=O)(=O)N(C)c2ccccc2)c1	103	i	-3	6	0.2	95	.	.	.
CCOc1cc(-c2ccc(N)c(OCC)c2)ccc1N	155*	i	-61	2	0.13	98	136*	102	98
CCN(C(=O)COC(=O)/C=C/c1ccccc1[N+](=O)[O-])C1CCS(=O)(=O)C1 (stereo unspecified)	149*	i	-51	32	-0.26	71	141*	105	71
CN1CCN(c2ccccc2NC(=O)c2cc3ccccc3o2)CC1	144*	i	-50	-9	.	108	126	102	102
CCCCNC(=O)COC(=O)CNC(=O)c1cc(Cl)cc([N+](=O)[O-])c1	102	i	6	-7	-1	107	.	.	.
NC(=O)COC(=O)c1sc2ccccc2c1Cl	101	i	3	1	-0.8	98	.	.	.
COc1ccc(/C=C/C(=O)NC2CCCCCCC2)cc1S(=O)(=O)N1CCOCC1	110	i	-7	-4	0.61	103	.	.	.
O=C(Cc1c[nH]c2ccccc12)Nc1nc2ccccc2[nH]1	146*	i	-51	0	-0.6	100	154*	108	104
CCCCNc1nc2c(c(=O)n(C)c(=O)n2C)n1CCC	.	i	.	.	-0.49	.	.	.	.
Cc1cccc(C(=O)Nc2nnc(-c3ccncc3)o2)c1	97	i	15	0	0.7	99	.	.	.
Cc1ccc(NC(=O)CC2Nc3ccccc3NC2=O)cc1Cl (stereo unspecified)	138*	i	-46	-7	0.38	106	109	110	109
COc1ccc(-c2nc3scc(-c4ccccc4)n3n2)cc1	160*	i	-67	12	.	89	144*	103	95
CCC(C)(C)c1ccc(Oc2cccc(C(=O)O)c2)cc1	.	i	.	.	2	.	.	.	.
CCc1nn(C)c(N)c1C	108	i	-4	2	-0.072	97	.	.	.
Cn1c(/N=C/c2cc(Cl)ccc2O)nc2ccccc21	157*	i	-54	-4	-0.83	104	130	109	90
Cc1cccc(C)c1Nc1nnc(SCC(=O)c2ccc(Br)s2)s1	108	i	-3	-7	-1.7	106	.	.	.
CN(C)c1ccc(P(=O)(Nc2ccccc2)N2CCOCC2)c(NC(=O)c2cccs2)c1 (stereo unspecified)	136*	i	-43	-2	1.9	102	140*	100	103
SMILES	STAT3 act-1	HSV replic up	STAT3 inh	STAT1 blocker	KCC2 mod	STAT1 act-1	STAT3 act-2	NFkB act 2	STAT1 act-2
CC1Cc2nc(SCC(=O)N3CCN(c4ccccc4)CC3)n(CCc3ccccc3)c(=O)c2S1 (stereo unspecified)	86	i	21	7	-0.52	94	.	.	.
O=c1c2ccc([N+](=O)[O-])c3cccc(c32)c2nc3ccccc3n12	148*	.	-48	19	0.87	83	150*	69	88
COc1ccccc1S(=O)(=O)Cc1ccc(C(=O)N2CCN(c3ccccn3)CC2)o1	100	i	-1	-2	-0.43	99	.	.	.
Cc1ccc(NC(=O)CSc2nsc(SCC(=O)Nc3ccc(C)cc3C)c2C#N)c(C)c1	94	i	7	0	0.084	100	.	.	.
O=C(NC(NNc1ccc([N+](=O)[O-])cc1)(C(F)(F)F)C(F)(F)F)c1ccccc1Cl	98	i	8	10	-0.1	91	.	.	.
NC(=O)Cn1nc([N+](=O)[O-])nc1Oc1ccccc1F	100	i	5	-7	0.59	105	.	.	.
COc1cc([N+](=O)[O-])ccc1NC(=O)CSc1n[nH]c(C(C)C)n1	102	i	0	16	-0.47	85	.	.	.
O=C(CNc1cccc2ccccc12)N/N=C/c1ccc(OC(=O)/C=C/c2ccco2)cc1	156*	i	-59	-6	0.083	105	124	103	104
CCOc1ccccc1NC(=O)c1nc(-c2ccccc2)oc1C	141*	i	-35	-10	0.22	107	123	104	104
